Data published in ChEMBL document CHEMBL1123816, “Synthesis and antidepressant properties of novel 2-substituted 4,5-dihydro-1H-imidazole derivatives” (J Med Chem, 1987).
Active and inactive are the calls of the source. The calls are words filed in the database; no cut-off is given here.

How the values were obtained:
[1] = target: T1, Adrenergic receptor alpha-2 (Rattus norvegicus, UniProt P22086+P19328+P22909); test: Ability to displace [3H]clonidine from alpha-2 adrenergic receptor in rat brain homogenates in vitro; format: tissue-based
T1 sequence (P22086 whole entry): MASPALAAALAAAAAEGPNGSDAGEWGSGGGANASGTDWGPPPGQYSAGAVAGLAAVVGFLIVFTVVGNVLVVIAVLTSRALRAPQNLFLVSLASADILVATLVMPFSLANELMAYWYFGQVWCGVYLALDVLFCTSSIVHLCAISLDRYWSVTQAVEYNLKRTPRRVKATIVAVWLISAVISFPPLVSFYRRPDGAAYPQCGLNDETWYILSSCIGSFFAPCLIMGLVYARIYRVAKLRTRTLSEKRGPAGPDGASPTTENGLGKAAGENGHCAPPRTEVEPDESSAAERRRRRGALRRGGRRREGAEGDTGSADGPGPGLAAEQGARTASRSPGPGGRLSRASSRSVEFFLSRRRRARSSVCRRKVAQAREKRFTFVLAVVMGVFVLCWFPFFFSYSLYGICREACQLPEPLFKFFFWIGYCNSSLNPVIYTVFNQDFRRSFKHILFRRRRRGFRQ
T1 sequence (P19328 whole entry): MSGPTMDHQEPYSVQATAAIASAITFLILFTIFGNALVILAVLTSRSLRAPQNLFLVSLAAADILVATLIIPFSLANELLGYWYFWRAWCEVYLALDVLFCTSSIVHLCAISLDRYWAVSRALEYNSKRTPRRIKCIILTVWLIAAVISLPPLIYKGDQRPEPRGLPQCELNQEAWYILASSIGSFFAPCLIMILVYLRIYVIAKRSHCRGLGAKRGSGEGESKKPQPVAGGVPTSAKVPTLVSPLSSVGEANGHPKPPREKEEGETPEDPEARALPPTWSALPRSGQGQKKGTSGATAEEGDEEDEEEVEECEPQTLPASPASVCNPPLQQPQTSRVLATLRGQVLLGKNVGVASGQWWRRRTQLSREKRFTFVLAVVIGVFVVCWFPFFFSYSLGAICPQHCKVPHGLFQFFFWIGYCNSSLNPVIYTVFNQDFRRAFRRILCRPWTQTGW
T1 sequence (P22909 whole entry): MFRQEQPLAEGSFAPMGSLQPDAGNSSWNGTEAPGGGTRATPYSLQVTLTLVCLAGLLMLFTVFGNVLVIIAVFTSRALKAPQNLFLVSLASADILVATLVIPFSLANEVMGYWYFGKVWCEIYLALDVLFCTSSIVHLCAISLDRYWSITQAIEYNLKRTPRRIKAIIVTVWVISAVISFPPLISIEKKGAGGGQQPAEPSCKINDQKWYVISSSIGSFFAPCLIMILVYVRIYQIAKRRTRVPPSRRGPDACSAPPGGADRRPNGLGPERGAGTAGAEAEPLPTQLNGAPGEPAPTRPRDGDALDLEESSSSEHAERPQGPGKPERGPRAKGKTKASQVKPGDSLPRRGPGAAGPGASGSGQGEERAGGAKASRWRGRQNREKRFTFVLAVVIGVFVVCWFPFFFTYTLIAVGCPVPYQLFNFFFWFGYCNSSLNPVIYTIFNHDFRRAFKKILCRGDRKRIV

[2] = target: T1, Adrenergic receptor alpha-2; test: In vitro antagonistic activity against alpha-2 adrenergic receptor in isolated electrically stimulated rat vas deferens (clonidine-induced decrease in twitch height); format: functional, tissue-based
[3] = target: T2, Adrenergic receptor alpha-2 (Rattus norvegicus) (UniProt P22086+P19328+P22909); test: In vitro antagonistic activity against alpha-2 adrenergic receptor in isolated electrically stimulated rat vas deferens (clonidine-induced decrease in twitch height)at 500 uM concentration. IA is Inactive, no antagonism at 500 uM; format: functional
Rattus norvegicus [4] = species: Rattus norvegicus; test: Inhibition of [3H]norepinephrine uptake into rat brain synaptosomes in vitro;Values ranges from: 0.01-0.07; format: functional
Method in brief: (§1)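 Male Sprague–Dawley rat (180–240 g) cortex (NE, 5-HT) or striatum (DA) crude P2 synaptosomes in 0.32 M sucrose. Preincubated 5 min at 25 °C with drug in Krebs–Ringer phosphate containing ascorbate, EDTA, nialamide; 0.1 μM final [3H]amine added for 5 min. Stopped by cold saline and GF/B filtration; nonspecific uptake at 4 °C. IC50 with 95% limits computed.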

Rattus norvegicus [5] = test: Minimum effective dose required for inhibition of serotonin uptake was determined by PCA method in rat by peroral administration; format: functional; conditions: po, read-out: MED
Method in brief: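 Fasted male Sprague–Dawley rats (160–200 g) given test compound orally in water (10 mL/kg) 15 min before p-chloroamphetamine 3 mg/kg ip. Forebrain taken 3 h later, extracted in acidified butanol then heptane/0.1 N HCl. Serotonin in aqueous phase measured fluorometrically after o-phthalaldehyde condensation (excitation 360 nm). Minimum effective dose reported.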

Rattus norvegicus [6] = species: Rattus norvegicus; test: Inhibition of [3H]dopamine uptake into rat brain synaptosomes in vitro;Values ranges from: 0.09-0.18; format: functional; method in brief: as §1
Mus musculus [7] = test: Effective dose required for inhibition of tetrabenazine-induced ptosis in mouse by peroral administration;Values ranges from: 1.8-9.3; format: functional; conditions: po
Rattus norvegicus [8] = species: Rattus norvegicus; test: Inhibition of [3H]5-HT uptake into rat brain synaptosomes in vitro;Values ranges from: 0.14-0.22; format: functional; method in brief: as §1
[9] = target: T2, Adrenergic receptor alpha-2 (Rattus norvegicus); test: In vitro antagonistic activity against alpha-2 adrenergic receptor in isolated electrically stimulated rat vas deferens (clonidine-induced decrease in twitch height) at 500 uM concentration;IA is Inactive, no antagonism at 500 uM; format: functional
[10] = target: T2, Adrenergic receptor alpha-2 (Rattus norvegicus); test: In vitro antagonistic activity against alpha-2 adrenergic receptor in isolated electrically stimulated rat vas deferens (clonidine-induced decrease in twitch height) at 500 uM concentration.;IA is Inactive, no antagonism at 500 uM; format: functional
Rattus norvegicus [11] = species: Rattus norvegicus; test: Inhibition of [3H]5-HT uptake into rat brain synaptosomes in vitro; format: functional
Method in brief: (§2)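 Male Sprague–Dawley rat cerebral cortex (180–240 g) homogenized in 0.32 M sucrose; crude P2 synaptosomes. Preincubated 5 min at 25 °C in modified Krebs–Ringer phosphate with ascorbic acid, EDTA and nialamide. Uptake run 5 min with 0.1 μM final [3H]-5-HT or [3H]NE, stopped by ice-cold saline and filtration. Nonspecific uptake taken at 4 °C. Scintillation counting; IC50 with 95% confidence limits.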

Mus musculus [12] = test: Effective dose required for inhibition of tetrabenazine-induced ptosis in mouse by peroral administration; format: functional; conditions: po
Method in brief: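 Swiss Webster mice; test compound in 0.9% NaCl (10 mL/kg) given po 30 min before ip tetrabenazine methanesulfonate (50 mg/kg, in 0.9% NaCl with moderate heating). Ptosis scored subjectively 30 min after tetrabenazine on a 0–4 scale (0 = complete eye closure, 4 = no closure). ED50 with 95% confidence limits from quantal dose–response analysis.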

Rattus norvegicus [13] = species: Rattus norvegicus; test: Inhibition of [3H]norepinephrine uptake into rat brain synaptosomes in vitro;Values ranges from: 8.6-21; format: functional; method in brief: as §2
Mus musculus [14] = test: Effective dose required to antagonise clonidine-induced antinociception(ACA) in mouse by peroral administration;Values ranges from: 0.5-3.8; format: functional; conditions: po
Rattus norvegicus [15] = species: Rattus norvegicus; test: Inhibition of [3H]dopamine uptake into rat brain synaptosomes in vitro; format: functional
Method in brief: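 Male Sprague–Dawley rat corpus striatum (180–240 g) homogenized in 0.32 M sucrose; P2 synaptosomes. Preincubated 5 min at 25 °C in modified Krebs–Ringer phosphate with ascorbic acid, EDTA and nialamide. Uptake run 5 min with 0.1 μM final [3H]dopamine, ended by cold saline and GF/B filtration. Nonspecific uptake measured at 4 °C. IC50 with 95% confidence limits.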

[16] = target: T2, Adrenergic receptor alpha-2 (Rattus norvegicus); test: In vitro antagonistic activity against alpha-2 adrenergic receptor in isolated electrically stimulated rat vas deferens (clonidine-induced decrease in twitch height) at 500 uM concentration. IA is Inactive, no antagonism at 500 uM; format: functional

SMILES	Ki [1]	pA2 [2]	other results
C[C@@H]1c2ccccc2CC[C@@H]1CC1=NCCN1.Cl	135 nM	7.22	
Cl.c1ccc2cc(CC3=NCCN3)ccc2c1	48 nM	7.67	
CC1=C(CC2=NCCN2C)CCc2ccccc21.Cl	436 nM		pA2 [3]: inactive
CN(C)CCCN1c2ccccc2CCc2ccccc21 [IMIPRAMINE]			IC50 (Rattus norvegicus [4]): 30 nM; minimal effective dose (Rattus norvegicus [5]): 30 mg/kg; IC50 (Rattus norvegicus [6]): 130 nM; ED50 (Mus musculus [7]): 4.1 mg/kg; IC50 (Rattus norvegicus [8]): 180 nM
CCN1CCN=C1CC1=C(C)c2ccccc2CC1.Cl	548 nM		pA2 [9]: inactive
CC(C1=Cc2ccccc2CC1)C1=NCCN1.Cl (centres undefined)	32 nM	7.43	
Cc1c(CC2=NCCN2)ccc2ccccc12.Cl	6.6 nM	7.35	
C1=C(CC2=NCCN2)Cc2ccccc21.Cl	76 nM	7.19	
CC1=C(CC2=NCCCN2)CCc2ccccc21.Cl	334 nM		pA2 [10]: inactive
C[C@H]1c2ccccc2CC[C@@H]1CC1=NCCN1.Cl	401 nM		
CC1=C(CC2=NCCN2)Cc2ccccc21.Cl	6.9 nM	7.71	
c1ccc2c(c1)OCC(C1=NCCN1)O2 (centres undefined) [IDAZOXAN]			IC50 (Rattus norvegicus [11]): > 30000 nM; minimal effective dose (Rattus norvegicus [5]): > 30 mg/kg; ED50 (Mus musculus [12]): > 30 mg/kg; IC50 (Rattus norvegicus [13]): 13000 nM; ED50 (Mus musculus [14]): 1.3 mg/kg; IC50 (Rattus norvegicus [15]): > 30000 nM
CC1=C(Cc2ncc[nH]2)CCc2ccccc21	88 nM	6.92	
CC1=C(CC2=NCC(C)N2)CCc2ccccc21.Cl (centres undefined)	> 800 nM		pA2 [16]: inactive
